According to ChEMBL document CHEMBL1152867, “Targeting QseC signaling and virulence for antibiotic development” (Science, 2008):
Calls of active or inactive are those of the source. The calls are words filed in the database; no cut-off is given here.

How the values were obtained:
[1] = target: Beta-1 adrenergic receptor (Homo sapiens) (UniProt P08588); test: Activation of human beta-1-adrenergic receptor expressed in HEK293 cells assessed as cAMP release at 5 uM; type: functional, cell-based
Summary of the method: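 Live HEK293 cells carried an EPAC-based cAMP BRET reporter and expressed endogenous β2 or exogenous β1 or β3 adrenergic receptors. Cells were exposed to test compound alone at 5 μM. Values are means of triplicates, representative of 3 experiments.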

[2] = target: Beta-2 adrenergic receptor (Homo sapiens) (UniProt P07550); test: Effect on terbulaline-induced human beta-2-adrenergic receptor activation expressed in HEK293 cells assessed as cAMP release at 5 uM; type: functional, cell-based
Summary of the method: (§1)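 HEK293 cells carried an EPAC-based cAMP BRET reporter. The agonist for β1 (exogenous) was 1 nM dobutamine, for β2 (endogenous) 100 nM terbutaline, and for β3 (exogenous) 10 nM BRL37344. Each agonist was given alone or with 5 μM compound. Live-cell cAMP was read as triplicate means, representative of 3 experiments.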

[3] = target: Beta-1 adrenergic receptor (Homo sapiens) (UniProt P08588); test: Effect on dobutamine-induced human beta-1-adrenergic receptor activation expressed in HEK293 cells assessed as cAMP release at 5 uM; type: functional, cell-based; summary of the method: as §1
[4] = Terminal half life in CD1 mouse at 20 mg/kg, iv administered as bolus dose; type: ADME, organism-based; design: dose 20 mg/kg, route intravenous; conditions: in vivo, read-out: beta t1/2
Summary of the method: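 Groups of three were bled terminally by cardiac puncture at set times. Plasma was acetonitrile-precipitated with internal standard and quantified by electrospray LC/MS/MS against a plasma standard curve (10-1000 ng/ml). Noncompartmental analysis was used.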

[5] = tested on: Escherichia coli; test: Inhibition of [3H]norepinephrine binding to Escherichia coli Qsec at 5 pM by liposome-based scintillation counting assay
Summary of the method: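 Liposomes reconstituted with QseC were loaded with tritiated norepinephrine (5 μM) by freeze-thaw in liquid N2 and held 10 min at room temperature, so unbound signal could diffuse out. They were pelleted at 12,000g for 5 min and counted for tritium. Counts were normalized to liposomes loaded with 5 μM tyrosine. Compound was tested at 5 pM and 5 fM.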

[6] = tested on: Escherichia coli; test: Inhibition of epinephrine-induced Escherichia coli Qsec autophosphorylation at 5 pM by liposome-based SDS-PAGE
[7] = tested on: Escherichia coli; test: Inhibition of AI3-induced Qsec-dependent virulence gene ler expression in Escherichia coli at 5 pM by quantitative real-time PCR; type: functional, organism-based
[8] = tested on: Escherichia coli; test: Inhibition of epinephrine-induced EspA protein secretion in Escherichia coli 8624 at 5 pM by Western blot; type: functional, organism-based
Summary of the method: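 Secreted proteins in cell-free supernatant were TCA-precipitated and immunoblotted with rabbit polyclonal anti-EspA and anti-EspB, with ECL detection.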

[9] = tested on: Escherichia coli; test: Bactericidal activity against Escherichia coli 8624 at 1 uM; type: functional, organism-based
[10] = tested on: Escherichia coli; test: Antibacterial activity against Escherichia coli infected in New Zealand white rabbit assessed as inhibition of bacterial colonization in ileum at 20 mg/kg administered along with bacterial challenge; type: functional, organism-based; design: dose 20 mg/kg
[11] = tested on: Escherichia coli; test: Antibacterial activity against Escherichia coli infected in New Zealand white rabbit assessed as inhibition of bacterial colonization in ileum at 20 mg/kg administered 3 hrs post-bacterial challenge; type: functional, organism-based; design: dose 20 mg/kg
[12] = tested on: Escherichia coli; test: Antibacterial activity against Escherichia coli infected in New Zealand white rabbit assessed as inhibition of bacterial colonization in cecum at 20 mg/kg pretreated before 3 hrs of bacterial challenge; type: functional, organism-based; design: dose 20 mg/kg; conditions: Caecum
[13] = tested on: Escherichia coli; test: Antibacterial activity against Escherichia coli infected in New Zealand white rabbit assessed as inhibition of bacterial colonization in cecum at 20 mg/kg administered 3 hrs post-bacterial challenge; type: functional, organism-based; design: dose 20 mg/kg; conditions: Caecum
[14] = tested on: Salmonella typhimurium; test: Antibacterial activity against Salmonella Typhimurium SL1344 infected in 129x1/SvJ mouse assessed as survival at 20 mg/kg, po administered 3 hrs pre and 3 hrs post-bacterial challenge measured after 24 hrs; type: functional
Summary of the method: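 Female 129x1/SvJ mice, 7–9 weeks old, were infected intraperitoneally with 10^8 cfu S. typhimurium SL1344. The test agent was given orally at 20 mg/kg in 5% DMSO/23% PEG400/70% Na bicarbonate pH 9/2% Tween 80, 3 h before and 3 h after infection. Controls were drug alone and infection alone. Groups of 10 mice were used and the experiment was repeated twice. Morbidity and death were recorded daily, and survivors were euthanized at day 12.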

[15] = tested on: Salmonella typhimurium; test: Bacteriostatic activity against Salmonella Typhimurium SL1344 at 1 uM in presence of epinephrine; type: functional, organism-based; conditions: Salmonella enterica subsp. enterica serovar Typhimurium str. SL1344
[16] = tested on: Francisella tularensis subsp. tularensis SCHU S4; test: Antibacterial activity against Francisella tularensis SCHU S4 infected in mouse J774 cells assessed as reduction in bacterial CFU at 5 nM relative to control; type: functional
[17] = tested on: Francisella tularensis subsp. tularensis SCHU S4; test: Inhibition of virulence gene mglA expression in Francisella tularensis SCHU S4 at 5 pM by quantitative real-time PCR; type: functional, organism-based
[18] = Clearance in CD1 mouse at 20 mg/kg, po; type: ADME, organism-based; design: dose 20 mg/kg, route oral; conditions: in vivo
Summary of the method: (§2)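 Terminal cardiac bleeds were taken in groups of three at set times. Plasma was acetonitrile-precipitated with internal standard and analysed by LC/MS/MS against a spiked-plasma standard curve. Parameters came from noncompartmental analysis.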

[19] = Cmax in CD1 mouse at 20 mg/kg, po; type: ADME, organism-based; design: dose 20 mg/kg, route oral; conditions: in vivo; summary of the method: as §2
[20] = Oral bioavailability in CD1 mouse at 20 mg/kg; type: ADME, organism-based; conditions: in vivo
Summary of the method: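 Female CD-1 mice received 20 mg/kg either as an i.v. bolus or by oral gavage, in the same DMSO/PEG400/Tween 80/bicarbonate pH 9 vehicle. Plasma levels were measured by LC/MS/MS. Bioavailability = AUCoral/AUCiv × Doseiv/Doseoral, using noncompartmental AUCs.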

[21] = tested on: Francisella tularensis subsp. tularensis SCHU S4; test: Antibacterial activity against Francisella tularensis SCHU S4 infected C3H HeN mouse assessed as survival at 20 mg/kg, po administered single dose 3 hrs post-bacterial measured after 9 days; type: functional
[22] = tested on: Mus musculus; test: Toxicity in CD1 mouse assessed as change in lung weight at 20 mg/kg, po administered daily once for 5 days measured 3 days after final dose; type: organism-based; design: dose 20 mg/kg, route oral; conditions: in vivo, 72 h
Summary of the method: (§3)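 Female CD-1 mice (~22 g), three per group, given 20 mg/kg by oral gavage once daily for 5 days. Vehicle-only mice served as controls. Animals were weighed and observed daily. Three days after the last dose they were weighed and sacrificed. Blood was taken for chemistry and complete blood counts, and organs were weighed.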

[23] = tested on: Mus musculus; test: Toxicity in CD1 mouse assessed as change in kidney weight at 20 mg/kg, po administered daily once for 5 days measured 3 days after final dose; type: organism-based; design: dose 20 mg/kg, route oral; conditions: in vivo, 72 h; summary of the method: as §3
[24] = tested on: Mus musculus; test: Toxicity in CD1 mouse assessed as total bilirubin levels at 20 mg/kg, po administered daily once for 5 days measured 3 days after final dose; type: organism-based; design: dose 20 mg/kg, route oral; conditions: in vivo, 72 h; summary of the method: as §3
[25] = tested on: Mus musculus; test: Toxicity in CD1 mouse assessed as urea nitrogen levels at 20 mg/kg, po administered daily once for 5 days measured 3 days after final dose; type: organism-based; design: dose 20 mg/kg, route oral; conditions: in vivo, 72 h; summary of the method: as §3
[26] = tested on: Mus musculus; test: Toxicity in CD1 mouse assessed as creatinine levels at 20 mg/kg, po administered daily once for 5 days measured 3 days after final dose; type: organism-based; design: dose 20 mg/kg, route oral; conditions: in vivo, 72 h; summary of the method: as §3
[27] = tested on: Mus musculus; test: Toxicity in CD1 mouse assessed as basophil counts at 20 mg/kg, po administered daily once for 5 days measured 3 days after final dose; type: organism-based; design: dose 20 mg/kg, route oral; conditions: in vivo, 72 h; summary of the method: as §3
[28] = tested on: Escherichia coli; test: Antibacterial activity against Escherichia coli 8624 assessed as induction of SOS response; type: functional, organism-based
[29] = tested on: Francisella tularensis subsp. tularensis SCHU S4; test: Bacteriostatic activity against Francisella tularensis SCHU S4 at 1 uM in presence of epinephrine; type: functional, organism-based
[30] = tested on: Mus musculus; test: Toxicity in C3H HeN mouse at 20 mg/kg, po administered as single dose; type: organism-based; design: dose 20 mg/kg, route oral; conditions: in vivo

Chain of Beta-1 adrenergic receptor (Homo sapiens) (P08588 whole entry, looked up): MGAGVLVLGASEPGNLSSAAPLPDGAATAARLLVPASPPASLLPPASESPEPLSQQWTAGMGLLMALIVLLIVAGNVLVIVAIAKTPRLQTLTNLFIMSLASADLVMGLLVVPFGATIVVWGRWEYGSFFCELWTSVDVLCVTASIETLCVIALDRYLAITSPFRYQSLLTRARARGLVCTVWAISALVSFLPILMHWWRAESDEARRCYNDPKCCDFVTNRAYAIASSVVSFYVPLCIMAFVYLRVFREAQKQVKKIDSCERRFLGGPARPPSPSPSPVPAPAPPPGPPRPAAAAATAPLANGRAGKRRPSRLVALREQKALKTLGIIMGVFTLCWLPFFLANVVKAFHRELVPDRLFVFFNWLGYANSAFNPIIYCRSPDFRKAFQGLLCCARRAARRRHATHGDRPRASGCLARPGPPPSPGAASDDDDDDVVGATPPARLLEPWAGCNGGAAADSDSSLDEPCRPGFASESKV
Chain of Beta-2 adrenergic receptor (Homo sapiens) (P07550 whole entry, looked up): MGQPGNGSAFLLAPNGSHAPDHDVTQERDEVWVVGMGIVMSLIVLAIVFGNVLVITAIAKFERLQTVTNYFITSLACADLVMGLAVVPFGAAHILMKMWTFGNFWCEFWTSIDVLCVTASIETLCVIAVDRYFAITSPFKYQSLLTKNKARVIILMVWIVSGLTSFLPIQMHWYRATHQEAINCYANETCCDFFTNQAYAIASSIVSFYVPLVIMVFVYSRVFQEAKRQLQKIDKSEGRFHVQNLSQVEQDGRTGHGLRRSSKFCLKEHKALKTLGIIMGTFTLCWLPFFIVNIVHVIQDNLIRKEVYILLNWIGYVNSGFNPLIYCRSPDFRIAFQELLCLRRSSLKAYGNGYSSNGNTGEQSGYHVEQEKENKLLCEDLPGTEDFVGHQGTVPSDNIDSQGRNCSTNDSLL

O=S(=O)(Nc1ccccc1)c1ccc(NC(=S)Nc2ccccc2)cc1
Activity [1]: inactive | Activity [2]: inactive | Activity [3]: inactive | half-life [4]: 5.65 h | Activity [5]: Active | Activity [6]: inactive | Activity [7]: Active | Activity [8]: Active | Activity [9]: inactive | Activity [10]: inactive | Activity [11]: inactive | Activity [12]: inactive | Activity [13]: inactive | Activity [14]: 80% | Activity [15]: inactive | fold change (FC) [16]: 10 | Activity [17]: Active | CL/F [18]: 2.34 mL/min | Cmax [19]: 2700 ng/mL | bioavailability [20]: 69.3% | Activity [21]: 80% | Activity [22]: Non-toxic | Activity [23]: Non-toxic | Activity [24]: 0.2 mg/dL | Activity [25]: 19 mg/dL | Activity [26]: 0.2 mg/dL | Activity [27]: 0% | Activity [28]: inactive | Activity [29]: inactive | Activity [30]: Non-toxic
